Columns and labels:
[1] = Selectivity ratio of IC50 for TNAP to IC50 for PLAP
[2] = molecular target: T1, Alkaline phosphatase, tissue-nonspecific isozyme (Homo sapiens, UniProt P05186); experiment: Inhibition of TNAP by analogous luminescence assay
T1 sequence (P05186 whole entry): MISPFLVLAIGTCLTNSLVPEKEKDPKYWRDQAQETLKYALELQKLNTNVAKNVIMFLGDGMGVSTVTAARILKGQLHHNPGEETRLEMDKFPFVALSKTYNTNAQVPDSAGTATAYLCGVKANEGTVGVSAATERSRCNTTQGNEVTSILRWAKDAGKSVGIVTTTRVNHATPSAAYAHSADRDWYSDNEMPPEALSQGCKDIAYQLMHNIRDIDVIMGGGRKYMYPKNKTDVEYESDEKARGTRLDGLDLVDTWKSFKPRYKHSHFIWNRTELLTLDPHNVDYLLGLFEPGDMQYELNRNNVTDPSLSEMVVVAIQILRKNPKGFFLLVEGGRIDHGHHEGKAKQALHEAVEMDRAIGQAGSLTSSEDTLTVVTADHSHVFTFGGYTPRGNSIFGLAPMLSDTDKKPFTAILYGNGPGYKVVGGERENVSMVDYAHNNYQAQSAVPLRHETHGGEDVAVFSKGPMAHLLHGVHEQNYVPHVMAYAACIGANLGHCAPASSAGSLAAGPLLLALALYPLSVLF

[3] = molecular target: Alkaline phosphatase, germ cell type (Homo sapiens, UniProt P10696); experiment: Inhibition of GCAP by analogous luminescence assay
In short: (§1)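 GCAP and PLAP IC50s were measured together in dose-response runs on a separate occasion, using enzyme concentrations that differed from those of the main assays.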

[4] = Selectivity ratio of IC50 for GCAP to IC50 for PLAP; in short: as §1
[5] = Selectivity ratio of IC50 for IAP to IC50 for PLAP
[6] = molecular target: Intestinal-type alkaline phosphatase (Homo sapiens, UniProt P09923); experiment: Inhibition of IAP by analogous luminescence assay
Chain of Intestinal-type alkaline phosphatase (P09923 whole entry): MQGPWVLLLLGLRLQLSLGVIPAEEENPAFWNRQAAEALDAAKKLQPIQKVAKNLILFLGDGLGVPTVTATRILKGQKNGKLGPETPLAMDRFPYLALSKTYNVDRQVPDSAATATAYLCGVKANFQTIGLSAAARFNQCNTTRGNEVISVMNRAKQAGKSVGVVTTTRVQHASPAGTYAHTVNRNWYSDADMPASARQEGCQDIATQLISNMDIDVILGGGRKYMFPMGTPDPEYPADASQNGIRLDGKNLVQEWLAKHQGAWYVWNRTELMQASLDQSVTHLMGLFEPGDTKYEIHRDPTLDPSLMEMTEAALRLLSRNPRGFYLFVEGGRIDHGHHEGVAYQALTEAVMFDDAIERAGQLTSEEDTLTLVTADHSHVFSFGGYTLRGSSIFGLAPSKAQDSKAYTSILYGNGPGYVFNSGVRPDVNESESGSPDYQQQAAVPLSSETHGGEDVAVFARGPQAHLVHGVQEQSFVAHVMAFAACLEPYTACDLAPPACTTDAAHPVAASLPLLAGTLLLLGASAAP

Chain of Alkaline phosphatase, germ cell type (P10696 whole entry): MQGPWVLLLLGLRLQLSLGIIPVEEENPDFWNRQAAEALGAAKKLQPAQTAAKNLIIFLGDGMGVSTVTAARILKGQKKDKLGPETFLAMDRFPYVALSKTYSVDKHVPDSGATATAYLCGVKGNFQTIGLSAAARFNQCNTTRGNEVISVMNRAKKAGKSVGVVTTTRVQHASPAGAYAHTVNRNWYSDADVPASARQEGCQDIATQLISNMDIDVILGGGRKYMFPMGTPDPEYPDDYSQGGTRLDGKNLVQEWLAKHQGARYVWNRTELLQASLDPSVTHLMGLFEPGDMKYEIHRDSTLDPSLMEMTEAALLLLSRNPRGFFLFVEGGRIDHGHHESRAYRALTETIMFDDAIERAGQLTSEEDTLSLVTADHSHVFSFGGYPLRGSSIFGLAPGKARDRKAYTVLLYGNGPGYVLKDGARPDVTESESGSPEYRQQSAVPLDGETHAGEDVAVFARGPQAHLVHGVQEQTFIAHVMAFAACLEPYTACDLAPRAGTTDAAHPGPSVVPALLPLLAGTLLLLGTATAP

Row | SMILES | IC50 [2] [µM] | IC50 [6] [µM] | further results
1 | Cc1nc(Br)cn1CC(=O)c1ccc(O)c(O)c1 | 8.7 |  | Ratio IC50 [1]: 1.7
2 | O=C(Cn1ccnc1)c1ccc(O)c(O)c1 | > 100 |  | IC50 [3]: 1.2 µM; Ratio IC50 [1]: > 32; Ratio IC50 [4]: 0.6; Ratio IC50 [5]: 15
3 | CCc1nccn1CC(=O)c1ccc(O)c(O)c1 | > 100 | > 100 | IC50 [3]: 1.7 µM; Ratio IC50 [1]: > 27; Ratio IC50 [4]: 2.1; Ratio IC50 [5]: > 24
4 | Cc1cn(CC(=O)c2ccc(O)c(O)c2)cn1 | 41.1 |  | Ratio IC50 [1]: 7
5 | O=C(Cn1cnc(Br)c1)c1ccc(O)c(O)c1 | 47.5 |  | 
6 | c1ccc([C@H]2CN3CCSC3=N2)cc1 [LEVAMISOLE] |  | > 5 | 
7 | CC(C)C[C@H](N)C(N)=O [LEUCINE AMIDE] |  | > 5 | 
8 | COc1ccc2c(c1OC)C(=O)OC2CC(=O)c1ccc(O)c(O)c1 (configuration not stated) | 29.2 |  | 
9 | Cc1cc(C)nc(SCC(=O)c2ccc(O)c(O)c2)n1 |  |  | IC50 [3]: 0.6 µM
10 | O=C(CNc1nc2ccccc2[nH]1)c1ccc(O)c(O)c1 | 93.8 |  | IC50 [3]: 6.2 µM; Ratio IC50 [4]: 0.7
11 | COc1ccc(-n2nnnc2SCC(=O)c2ccc(O)c(O)c2)cc1 | 8 |  | 
12 | N[C@@H](Cc1c[nH]c2ccccc12)C(=O)O [TRYPTOPHAN] |  | > 5 | 
13 | O=C(Cn1cnnc1)c1ccc(O)c(O)c1 | > 100 |  | 
14 | CC(C)C[C@H](N)C(=O)O [LEUCINE] |  | > 5 | 
15 | Cc1cc2ncn(CC(=O)c3ccc(O)c(O)c3)c2cc1C | > 100 |  | 
16 | Cc1nc2ccccc2n1CC(=O)c1ccc(O)c(O)c1 | 26.3 | > 100 | IC50 [3]: 9.4 µM
17 | O=C(Cn1cnc2ccccc21)c1ccc(O)c(O)c1 | 18 |  | IC50 [3]: 2.7 µM
18 | Cc1cnn(CC(=O)c2ccc(O)c(O)c2)c1 | > 100 |  | Ratio IC50 [5]: 25
19 | Cn1c(=O)c2[nH]cnc2n(C)c1=O [THEOPHYLLINE] |  | > 5 | 
20 | N[C@@H](Cc1ccccc1)C(=O)O [PHENYLALANINE] |  | > 5 | 
21 | N=C(N)NCCCC[C@H](N)C(=O)O |  | > 5 | 
22 | O=C(Cn1ccnc1-c1ccccc1)c1ccc(O)c(O)c1 | > 100 |  | 
23 | CC(C)NCC(=O)c1ccc(O)c(O)c1 | > 100 |  | 
24 | Cc1nccn1CC(=O)c1ccc(O)c(O)c1 | 78.3 |  | IC50 [3]: 30.5 µM

Reference: ChEMBL document CHEMBL1159036, “Design and synthesis of selective inhibitors of placental alkaline phosphatase” (Bioorg Med Chem, 2010)
